Data as given in ChEMBL document CHEMBL1157338, “5-alkylresorcinols from Merulius incarnatus” (J Nat Prod, 2006).
Converted amounts (≈) assume the structure as drawn. The source made the active and inactive calls. The rule behind the calls is not given here.

What was measured:
Staphylococcus aureus = assay: Antimicrobial activity against methicillin-resistant Staphylococcus aureus ATCC 43300 by antimicrobial susceptibility test; type: functional, organism-based
Cryptococcus neoformans = assay: Antimicrobial activity against Cryptococcus neoformans ATCC 90113 by broth dilution method; type: functional, organism-based
[1] = tested on: Mycobacterium intracellulare; assay: Antimicrobial activity against Mycobacterium intracellular ATCC 23068 by alamar blue method; type: functional, organism-based
How it was run: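 Modified Alamar Blue procedure, highest concentration 20 µg/mL. IC50 taken from dose-response curves, with amphotericin B as positive control.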

Candida albicans = assay: Antimicrobial activity against Candida albicans ATCC 90028 by broth dilution method; type: functional, organism-based
Nakaseomyces glabratus = assay: Antimicrobial activity against Candida glabrata ATCC 90030 by broth dilution method; type: functional, organism-based
Pichia kudriavzevii = assay: Antimicrobial activity against Candida krusei ATCC 6258 by broth dilution method; type: functional, organism-based
Aspergillus fumigatus = assay: Antimicrobial activity against Aspergillus fumigatus ATCC 90906 by broth dilution method; type: functional, organism-based
Leishmania major = assay: Antileishmanial activity against Leishmania major MRHO/IR/75/ER promastigotes after 72 hrs by alamar blue assay; type: functional, organism-based
How it was run: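 Alamar Blue read-out against promastigotes, with pentamidine and amphotericin B as reference standards.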

Vero = assay: Cytotoxicity against african green monkey Vero cells at 25 ug/ml; type: cell-based; details: chlorocebus sabaeus

Compound `CCCCC/C=C\C/C=C\CCCCCCCc1cc(O)cc(O)c1` has an IC50 (Staphylococcus aureus) of 6.5 µg/mL (≈ 18.9 µM).
For `C=CCCC/C=C\C=C\CCCCCCCCc1cc(O)cc(O)c1`, the IC50 (Staphylococcus aureus) was 15 µg/mL (≈ 43.8 µM).
Compound `C[C@@H]1[C@H](O)[C@@H](C)/C=C/C=C/C=C/C=C/C=C/C=C/C=C/[C@H](O[C@@H]2O[C@H](C)[C@@H](O)[C@H](N)[C@@H]2O)C[C@@H]2O[C@](O)(C[C@@H](O)C[C@@H](O)[C@H](O)CC[C@@H](O)C[C@@H](O)CC(=O)O[C@H]1C)C[C@H](O)[C@H]2C(=O)O` [AMPHOTERICIN B] has an IC50 (Cryptococcus neoformans) of 0.75 µg/mL (≈ 0.812 µM).
For `CCCCCCCC/C=C\CCCCCCCc1cc(O)cc(O)c1`, the IC50 (Staphylococcus aureus) was 8 µg/mL (≈ 23.1 µM) and the IC50 [1] was 10 µg/mL (≈ 28.9 µM).
With `CCCCCCCCCCCCCCCc1cc(O)cc(O)c1` the Activity (Candida albicans) was “inactive”, the Activity (Nakaseomyces glabratus) was “inactive” and the Activity (Pichia kudriavzevii) was “inactive”. For the same compound, the Activity (Aspergillus fumigatus) was “inactive”.
For `O=C(O)c1cn(C2CC2)c2cc(N3CCNCC3)c(F)cc2c1=O` [CIPROFLOXACIN], the IC50 [1] was 0.4 µg/mL (≈ 1.21 µM).
`CCCCCCCCCCCCCCCCCc1cc(O)cc(O)c1` was tested, and the Activity (Candida albicans) was “inactive”, the Activity (Nakaseomyces glabratus) was “inactive” and the Activity (Pichia kudriavzevii) was “inactive”. The Activity (Aspergillus fumigatus) was “inactive”.
`C=CCCC/C=C\C/C=C\CCCCCCCc1cc(O)cc(O)c1` showed an IC50 (Staphylococcus aureus) of 2.5 µg/mL (≈ 7.3 µM), an IC50 (Leishmania major) of 3.6 µg/mL (≈ 10.5 µM) and an IC90 (Leishmania major) of 7 µg/mL (≈ 20.4 µM). The Activity (Vero) was “Non-toxic”.
With `N=C(N)c1ccc(OCCCCCOc2ccc(C(=N)N)cc2)cc1` [PENTAMIDINE] the IC50 (Leishmania major) was 0.6 µg/mL (≈ 1.76 µM) and the IC90 (Leishmania major) was 1.9 µg/mL (≈ 5.58 µM).
